Test results taken from ChEMBL document CHEMBL1148140, “Isolation of streptonigrin and its novel derivative from Micromonospora as inducing agents of p53-dependent cell apoptosis” (J Nat Prod, 2002).
Activity calls are given as the source filed them. The rule behind the calls is not given here.

Assays:
SH-SY5Y [1] = test: Cytotoxicity against human wild type SH-SY5Y cells; type: functional, cell-based
How it was run: (§1)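 Viability by MTS tetrazolium reduction. Neuroblastoma SH-SY5Y and SH-SY5Y-5.6 lines (HA-tagged 91-aa mini p53) were seeded the day before at 10⁵ cells/mL in RPMI with hygromycin 0.1 mg/mL. Exposure was 24 h; MTS was added at hour 20 (final 0.04 mg/well) for 4 h at 37 °C. Dose-response was run on reproducible hits.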

SH-SY5Y [2] = test: Induction of apoptosis in human SH-SY5Y cells assessed as nuclear accumulation of p53; type: functional, cell-based
SH-SY5Y [3] = test: Selectivity ratio of IC50 for human SH-SY5Y cells overexpressing dominant negative mutant of p53 to IC50 for human wild type SH-SY5Y cells; type: functional
SH-SY5Y [4] = test: Cytotoxicity against human SH-SY5Y cells overexpressing dominant negative mutant of p53; type: functional, cell-based; how it was run: as §1
SH-SY5Y [5] = test: Induction of apoptosis in human SH-SY5Y cells assessed as DNA ladder activity; type: functional, cell-based
SH-SY5Y [6] = test: Cytotoxicity against human SH-SY5Y cells overexpressing dominant negative mutant of p53 upto 100 uM; type: functional, cell-based; how it was run: as §1
SH-SY5Y [7] = test: Cytotoxicity against human wild type SH-SY5Y cells upto 100 uM; type: functional, cell-based; how it was run: as §1

| SMILES | IC50 (SH-SY5Y [1]) | Activity (SH-SY5Y [2]) | Ratio IC50 (SH-SY5Y [3]) | IC50 (SH-SY5Y [4]) | Activity (SH-SY5Y [5]) | Activity (SH-SY5Y [6]) | Activity (SH-SY5Y [7]) |
| --- | --- | --- | --- | --- | --- | --- | --- |
| COC1=C(N)C(=O)c2nc(-c3nc(C(=O)O)c(C)c(-c4ccc(OC)c(OC)c4O)c3N)ccc2C1=O [STREPTONIGRIN] | 0.05 µM | Active | 92 | 4.6 µM | Active | – | – |
| CC(C)/C=c1\[nH]c(=O)/c(=C/c2ccccc2)[nH]c1=O | – | – | – | – | – | inactive | inactive |
| CC(C)/C=c1\c(=O)[nH]/c(=C\c2ccccc2)c(=O)n1C | – | – | – | – | – | inactive | inactive |
| COC1=C(NC(C)C(C)=O)C(=O)c2nc(-c3nc(C(=O)O)c(C)c(-c4ccc(OC)c(OC)c4O)c3N)ccc2C1=O (stereo not drawn) | 0.9 µM | – | – | 75 µM | – | – | – |
| C[C@H]1CNCCN1S(=O)(=O)c1cccc2cnccc12 | 40 µM | – | – | 80 µM | – | – | – |
